The nature of data set [1]: Enzymatic stability assessed as alpha-chymotrypsin (unknown origin)-mediated compound hydrolysis at pH 7.8 at 0.1 mg/ml incubated for 24 hrs by HPLC-MS analysis. The class given is ADME. The settings on record: human, buffer, pH 7.8, 24 h. A digest of the protocol:
(§1)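 Compound (0.1 mg/mL) was incubated with 0.1 mg/mL α-chymotrypsin or pronase in 100 mM ammonium bicarbonate, pH 7.8, at 37 °C for 24 h. Mixtures were concentrated by speed vacuum to remove water and buffer salt. Residual compound was then analysed by HPLC-MS.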

In data set [2] the target is T1, E3 ubiquitin-protein ligase Mdm2 (Homo sapiens, UniProt Q00987). Kind of data set: Binding affinity to human MDM2 expressed in Escherichia coli expression system by using (FITC)-labeled p53 peptide based fluorescence polarization competitive assay.
Target sequence in this assay (Q00987 whole entry): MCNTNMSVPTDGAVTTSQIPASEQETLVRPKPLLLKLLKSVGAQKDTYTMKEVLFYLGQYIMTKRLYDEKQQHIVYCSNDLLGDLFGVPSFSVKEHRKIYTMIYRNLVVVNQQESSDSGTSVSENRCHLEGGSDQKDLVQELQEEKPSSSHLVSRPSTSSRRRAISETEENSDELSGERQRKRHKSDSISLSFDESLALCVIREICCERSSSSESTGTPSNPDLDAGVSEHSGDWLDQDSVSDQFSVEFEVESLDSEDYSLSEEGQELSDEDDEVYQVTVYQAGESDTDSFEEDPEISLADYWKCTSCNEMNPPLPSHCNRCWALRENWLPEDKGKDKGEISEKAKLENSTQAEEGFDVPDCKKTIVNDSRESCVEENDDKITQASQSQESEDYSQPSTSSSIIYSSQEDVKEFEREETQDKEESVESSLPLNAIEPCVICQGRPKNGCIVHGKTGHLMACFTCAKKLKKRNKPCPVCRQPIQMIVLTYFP
The target in data set [3] is T1, E3 ubiquitin-protein ligase Mdm2. Briefly: Potency index, ratio of p53 IC50 to test compound IC50 for binding affinity to human MDM2 expressed in Escherichia coli expression system by using (FITC)-labeled p53 peptide based fluorescence polarization competitive assay.
Target sequence in this assay (Q00987 whole entry, looked up): as the sequence (Q00987 whole entry) above
For data set [4], the target named is Cellular tumor antigen p53 (Homo sapiens) (UniProt P04637). Kind of data set: Activation of p53 in human U2OS cells cotransfected with BP100-luc and CMV-lacZ gene assessed as luciferase gene expression at 30 uM incubated for 18 hrs by p53-dependent luciferase transcriptional activation assay. Format: cell-based. A digest of the protocol: (§2)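 U2OS cells stably carrying the p53-responsive BP100-luc reporter and a CMV-lacZ control were seeded at 100,000 per well 24 h before dosing at 30 μM. Lysates were assayed for luciferase and β-gal activity. […] Each value is the average of at least three measurements, with standard deviation.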

For data set [5] the target is unchanged. Kind of data set: Activation of p53 in human U2OS cells cotransfected with BP100-luc and CMV-lacZ gene assessed as lacZ gene expression at 30 uM incubated for 18 hrs by p53-dependent luciferase transcriptional activation assay. The class given is cell-based. The gist of the method:
as §2

A further data set addresses T2, Protein Mdm4 (Homo sapiens, UniProt O15151).
T2 sequence (O15151 whole entry): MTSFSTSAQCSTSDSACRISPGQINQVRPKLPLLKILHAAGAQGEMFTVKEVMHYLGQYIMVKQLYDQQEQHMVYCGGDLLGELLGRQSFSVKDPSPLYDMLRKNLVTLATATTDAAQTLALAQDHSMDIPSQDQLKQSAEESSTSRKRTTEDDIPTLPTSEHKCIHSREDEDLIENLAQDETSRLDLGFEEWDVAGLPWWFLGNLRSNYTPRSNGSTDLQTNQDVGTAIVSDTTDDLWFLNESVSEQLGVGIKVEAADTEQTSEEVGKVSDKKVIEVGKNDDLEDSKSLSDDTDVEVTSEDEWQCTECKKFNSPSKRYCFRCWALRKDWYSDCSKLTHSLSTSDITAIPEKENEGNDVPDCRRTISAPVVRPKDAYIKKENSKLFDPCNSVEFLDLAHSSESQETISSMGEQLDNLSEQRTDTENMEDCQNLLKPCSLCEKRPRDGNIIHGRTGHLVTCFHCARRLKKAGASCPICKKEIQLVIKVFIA
Briefly: Binding affinity to MDMX (unknown origin) by using (FITC)-labeled p53 peptide based fluorescence polarization competitive assay.

Data set [6] is described as follows: Enzymatic stability assessed as pronase (unknown origin)-mediated compound hydrolysis at pH 7.8 at 0.1 mg/ml incubated for 24 hrs by HPLC-MS analysis. The settings on record: buffer, pH 7.8, 24 h. The class given is ADME. The gist of the method: as §1
Data set [7] addresses T1, E3 ubiquitin-protein ligase Mdm2. Kind of data set: Binding affinity to human MDM2 (17-125 residues) by NMR spectroscopic analysis. The gist of the method:
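Uniformly 15N/13C-labelled human MDM2 residues 17–125 was analysed free and with ligand. Sensitivity-enhanced 1H–15N HSQC and 3D HNCA spectra were recorded for resonance assignment. Buffer was 50 mM sodium phosphate, 100 NaCl, 1 mM EDTA, 0.02% sodium azide and 2 mM DTT, pH 6.8, with 10% D2O.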
Target sequence in this assay (Q00987 whole entry, looked up): as the sequence (Q00987 whole entry) above

Data set [8] has the same target. Briefly: Potency index, ratio of p53 binding affinity to compound binding affinity to human MDM2 (17-125 residues) by NMR spectroscopic analysis.
Target sequence in this assay (Q00987 whole entry, looked up): as the sequence (Q00987 whole entry) above
Data set [9] concerns HCT-116. Briefly: Antiproliferative activity against human HCT116 cells expressing wild-type p53 assessed as reduction in cell viability at 200 uM incubated for 48 hrs by MTT assay.
The subject of data set [10] is HCT-116. Briefly: Antiproliferative activity against human HCT116 cells harboring p53 deletion mutant assessed as reduction in cell viability at 200 uM incubated for 48 hrs by MTT assay.
Data set [11] deals with T3, Tumour suppressor p53/oncoprotein Mdm2 (Homo sapiens) (UniProt P04637+Q00987). Briefly: Inhibition of MDM2/p53 interaction in human U2OS cells assessed as increase in MDM2 level at 30 uM incubated for 16 hrs by Western blot analysis. Format: cell-based. A digest of the protocol:
(§3)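 Exponentially growing U2OS cells were treated at 30 μM for 16 h, then lysed in RIPA with 1 mM PMSF and protease inhibitors. Lysates were resolved by SDS-PAGE and blotted. Blots were blocked in PBS with 5% milk and 0.1% Tween 20.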

The target of data set [12] is T3, Tumour suppressor p53/oncoprotein Mdm2 (Homo sapiens). Kind of data set: Inhibition of MDM2/p53 interaction in human U2OS cells assessed as increase in p53 level at 30 uM incubated for 16 hrs by Western blot analysis. Format: cell-based. A digest of the protocol: as §3
Data set [13] has the same target. Briefly: Inhibition of MDM2/p53 interaction in human U2OS cells assessed as increase in p21 level at 30 uM incubated for 16 hrs by Western blot analysis. Format: cell-based. The gist of the method:
as §3

Calls of active or inactive are those of the source. No cut-off for these calls is given here.

The record followed here is ChEMBL document CHEMBL4321882, “α-Helix-Mimicking Sulfono-γ-AApeptide Inhibitors for p53-MDM2/MDMX Protein-Protein Interactions” (J Med Chem, 2020).

Cellular tumor antigen p53 (Homo sapiens), sequence (P04637 whole entry, looked up): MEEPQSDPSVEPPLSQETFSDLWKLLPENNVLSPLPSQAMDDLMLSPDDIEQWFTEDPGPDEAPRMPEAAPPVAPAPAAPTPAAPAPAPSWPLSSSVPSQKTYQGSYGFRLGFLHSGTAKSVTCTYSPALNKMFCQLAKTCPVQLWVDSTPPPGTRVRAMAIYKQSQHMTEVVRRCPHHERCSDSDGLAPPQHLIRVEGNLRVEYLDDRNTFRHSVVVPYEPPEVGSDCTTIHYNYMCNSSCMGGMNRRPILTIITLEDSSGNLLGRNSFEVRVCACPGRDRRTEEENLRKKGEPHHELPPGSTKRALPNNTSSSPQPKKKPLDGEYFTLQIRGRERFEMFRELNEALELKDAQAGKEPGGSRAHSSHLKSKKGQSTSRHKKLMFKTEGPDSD
T3 sequence (P04637 whole entry, looked up): as above
T3 sequence (Q00987 whole entry, looked up): as the sequence (Q00987 whole entry) above

Turning to `CC(=O)N[C@@H](CC(C)C)CN(CC(=O)N[C@@H](Cc1ccccc1)CN(CC(=O)N[C@@H](CCC(=O)O)CN(CC(=O)N[C@@H](Cc1c[nH]c2ccccc12)CN(CC(=O)N[C@@H](CCCCN)CN(CC(=O)N[C@@H](CC(C)C)CN(CC(=O)N[C@@H](C)CN(CC(N)=O)S(C)(=O)=O)S(=O)(=O)CC(C)C)S(C)(=O)=O)S(C)(=O)=O)S(C)(=O)=O)S(C)(=O)=O)S(=O)(=O)c1ccc(Cl)cc1`, the Stability result in [1] and in data set [6] was “Stable” in each case. Further, the Kd in [2] amounted to 0.057 µM; at Protein Mdm4, 0.37 µM. For the same molecule, the IC50 in [2] (read-out: IC50) came out at 2.8 µM; at Protein Mdm4, 6 µM. The Ratio IC50 in data set [3] was determined as 1.5. Besides, in [4], the result was Active. In addition, in data set [5], the outcome was inactive.

Regarding `CC(=O)N[C@@H](CC(C)C)CN(CC(=O)N[C@@H](Cc1ccccc1)CN(CC(=O)N[C@@H](CCC(=O)O)CN(CC(=O)N[C@@H](Cc1c[nH]c2ccccc12)CN(CC(=O)N[C@@H](CCCCN)CN(CC(=O)N[C@@H](CC1CCC1)CN(CC(=O)N[C@@H](C)CN(CC(N)=O)S(C)(=O)=O)S(=O)(=O)CC(C)C)S(C)(=O)=O)S(C)(=O)=O)S(C)(=O)=O)S(C)(=O)=O)S(=O)(=O)c1ccc(Cl)cc1`, the Stability result in data set [1] and in data set [6] was “Stable” throughout. In addition, the Kd amounted to 0.026 µM in data set [2] and 0.221 µM at Protein Mdm4. Moreover, the IC50 in data set [2] (read-out: IC50) came to 0.891 µM; on Protein Mdm4, 3.6 µM. Moreover, the result (in data set [7]; in data set [4]; in the data set on HCT-116 [10]) was Active. Further, the Ratio in [8] amounted to 10. Also, in data set [5], the outcome was inactive. In the data set with HCT-116 [9], the inhibition result was “Active”.

As to `CC(=O)N[C@@H](CC(C)C)CN(CC(=O)N[C@@H](Cc1ccccc1)CN(CC(=O)N[C@@H](CCC(=O)O)CN1CC(=O)N[C@@H](Cc2c[nH]c3ccccc23)CN(S(C)(=O)=O)CC(=O)N[C@@H](CCCCN)CN(CC(=O)N[C@@H](CC(C)C)CN(CC(=O)N[C@@H](C)CN(CC(N)=O)S(C)(=O)=O)S(=O)(=O)CC(C)C)S(=O)(=O)CC/C=C/CCCCS1(=O)=O)S(C)(=O)=O)S(=O)(=O)c1ccc(Cl)cc1`, the Stability result in [1] and in data set [6] was “Stable” throughout. The 50% inhibitory concentration (IC50) in data set [2] (read-out: IC50) was 3.6 µM; at Protein Mdm4 it was 6.6 µM. Also, in [4], the Activity was found to be 25%. For the same molecule, the inhibition entry in [11], in data set [12] and in data set [13] was “Active” each time.

Turning to `CC(=O)N[C@@H](CC(C)C)CN(CC(=O)N[C@@H](Cc1ccccc1)CN(CC(=O)N[C@@H](CCC(=O)O)CN(CC(=O)N[C@@H](Cc1c[nH]c2ccccc12)CN(CC(=O)N[C@@H](CCCCN)CN(CC(=O)N[C@@H](CC1CCCCC1)CN(CC(=O)N[C@@H](C)CN(CC(N)=O)S(C)(=O)=O)S(=O)(=O)CC(C)C)S(C)(=O)=O)S(C)(=O)=O)S(C)(=O)=O)S(C)(=O)=O)S(=O)(=O)c1ccc(Cl)cc1`, the Stability result in [1] and in data set [6] was “Stable” throughout.

Consider `CC(=O)N[C@@H](CC(C)C)CN(CC(=O)N[C@@H](Cc1ccccc1)CN(CC(=O)N[C@@H](CCC(=O)O)CN(CC(=O)N[C@@H](C)CN(CC(=O)N[C@@H](CCCCN)CN(CC(=O)N[C@@H](CC(C)C)CN(CC(=O)N[C@@H](C)CN(CC(N)=O)S(C)(=O)=O)S(=O)(=O)CC(C)C)S(C)(=O)=O)S(C)(=O)=O)S(C)(=O)=O)S(C)(=O)=O)S(=O)(=O)c1ccc(Cl)cc1`, for which the IC50 result in data set [2] is on record as “Not Active”.

For `CC(=O)N[C@@H](CC(C)C)CN(CC(=O)N[C@@H](Cc1ccccc1)CN(CC(=O)N[C@@H](CCC(=O)O)CN1CC(=O)N[C@@H](Cc2c[nH]c3ccccc23)CN(S(C)(=O)=O)CC(=O)N[C@@H](CCCCN)CN(CC(=O)N[C@@H](CC(C)C)CN(CC(=O)N[C@@H](C)CN(CC(N)=O)S(C)(=O)=O)S(=O)(=O)CC(C)C)S(=O)(=O)CCCC/C=C/CCCCS1(=O)=O)S(C)(=O)=O)S(=O)(=O)c1ccc(Cl)cc1`, the Stability result in data set [1] and in [6] was “Stable” each time. Also, the half-inhibitory concentration (IC50) was determined as 1.9 µM in [2] (read-out: IC50) and 3.9 µM at Protein Mdm4. In addition, in data set [4], the Activity worked out at 70%. Moreover, the inhibition entry (in data set [11]; in data set [12]; in data set [13]; with HCT-116 [9]) was “Active” throughout. For the same molecule, the result in the data set on HCT-116 [10] was Active.
